From ChEMBL document CHEMBL4014339, “Discovery of 1,4-Benzodiazepine-2,5-dione (BZD) Derivatives as Dual Nucleotide Binding Oligomerization Domain Containing 1/2 (NOD1/NOD2) Antagonists Sensitizing Paclitaxel (PTX) To Suppress Lewis Lung Carcinoma (LLC) Growth in Vivo” (J Med Chem, 2017)
Activity calls are given as the source filed them. The rule behind the calls is not given here.

Tests used:
[1] = molecular target: T1, Nucleotide-binding oligomerization domain-containing protein 1 (Homo sapiens) (UniProt Q9Y239); assay: Antagonist activity at human NOD1 expressed in HEK-Blue cells assessed as inhibition of C12-iE-DAP-stimulated cell activation at 10 uM preincubated for 3 hrs followed by C12-iE-DAP addition measured after 20 hrs by SEAP reporter gene assay; type: cell-based
T1 sequence (whole entry): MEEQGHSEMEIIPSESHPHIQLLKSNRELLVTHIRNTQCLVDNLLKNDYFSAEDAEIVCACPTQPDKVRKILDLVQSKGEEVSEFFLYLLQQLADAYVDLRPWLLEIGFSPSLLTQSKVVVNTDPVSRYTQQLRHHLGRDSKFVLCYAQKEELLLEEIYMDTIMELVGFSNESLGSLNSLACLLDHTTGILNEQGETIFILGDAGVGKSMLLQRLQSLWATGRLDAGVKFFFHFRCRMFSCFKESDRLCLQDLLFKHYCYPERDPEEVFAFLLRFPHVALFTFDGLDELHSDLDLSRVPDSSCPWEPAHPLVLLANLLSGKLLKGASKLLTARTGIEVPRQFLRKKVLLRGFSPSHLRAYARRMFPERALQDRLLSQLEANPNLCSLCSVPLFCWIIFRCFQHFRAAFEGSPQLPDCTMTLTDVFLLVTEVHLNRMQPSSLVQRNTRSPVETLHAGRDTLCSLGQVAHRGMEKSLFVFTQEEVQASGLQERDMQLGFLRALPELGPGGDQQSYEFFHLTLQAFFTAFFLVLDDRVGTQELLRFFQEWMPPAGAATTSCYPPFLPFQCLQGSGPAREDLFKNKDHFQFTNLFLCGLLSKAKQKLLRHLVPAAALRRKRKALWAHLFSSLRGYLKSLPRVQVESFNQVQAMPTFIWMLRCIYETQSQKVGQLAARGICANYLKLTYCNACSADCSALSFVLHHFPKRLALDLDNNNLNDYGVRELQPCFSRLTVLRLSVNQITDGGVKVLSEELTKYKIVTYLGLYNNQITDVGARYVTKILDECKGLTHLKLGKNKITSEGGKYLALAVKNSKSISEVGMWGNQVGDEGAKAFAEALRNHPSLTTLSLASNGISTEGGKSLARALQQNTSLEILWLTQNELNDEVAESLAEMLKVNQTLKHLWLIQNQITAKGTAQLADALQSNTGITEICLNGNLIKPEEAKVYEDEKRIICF
Outline: (§1)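 HEK-Blue hNOD1 or hNOD2 cells preincubated with compound 3 h, then stimulated 20 h with C12-iE-DAP 50 ng/mL (NOD1) or MDP 100 ng/mL (NOD2); SEAP in supernatant quantified. Primary screen at 10 μM, hits repeated in triplicate; IC50 from dose-response, mean ± SD (n = 3), only for compounds reaching ≥50% inhibition at the screening concentration.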

[2] = molecular target: T2, Nucleotide-binding oligomerization domain-containing protein 2 (Homo sapiens, UniProt Q9HC29); assay: Antagonist activity at human NOD2 expressed in HEK-Blue cells assessed as inhibition of MDP-stimulated cell activation at 10 uM preincubated for 3 hrs followed by MDP addition measured after 20 hrs by SEAP reporter gene assay; type: cell-based; outline: as §1
T2 sequence (Q9HC29 whole entry, the tested form may be a part): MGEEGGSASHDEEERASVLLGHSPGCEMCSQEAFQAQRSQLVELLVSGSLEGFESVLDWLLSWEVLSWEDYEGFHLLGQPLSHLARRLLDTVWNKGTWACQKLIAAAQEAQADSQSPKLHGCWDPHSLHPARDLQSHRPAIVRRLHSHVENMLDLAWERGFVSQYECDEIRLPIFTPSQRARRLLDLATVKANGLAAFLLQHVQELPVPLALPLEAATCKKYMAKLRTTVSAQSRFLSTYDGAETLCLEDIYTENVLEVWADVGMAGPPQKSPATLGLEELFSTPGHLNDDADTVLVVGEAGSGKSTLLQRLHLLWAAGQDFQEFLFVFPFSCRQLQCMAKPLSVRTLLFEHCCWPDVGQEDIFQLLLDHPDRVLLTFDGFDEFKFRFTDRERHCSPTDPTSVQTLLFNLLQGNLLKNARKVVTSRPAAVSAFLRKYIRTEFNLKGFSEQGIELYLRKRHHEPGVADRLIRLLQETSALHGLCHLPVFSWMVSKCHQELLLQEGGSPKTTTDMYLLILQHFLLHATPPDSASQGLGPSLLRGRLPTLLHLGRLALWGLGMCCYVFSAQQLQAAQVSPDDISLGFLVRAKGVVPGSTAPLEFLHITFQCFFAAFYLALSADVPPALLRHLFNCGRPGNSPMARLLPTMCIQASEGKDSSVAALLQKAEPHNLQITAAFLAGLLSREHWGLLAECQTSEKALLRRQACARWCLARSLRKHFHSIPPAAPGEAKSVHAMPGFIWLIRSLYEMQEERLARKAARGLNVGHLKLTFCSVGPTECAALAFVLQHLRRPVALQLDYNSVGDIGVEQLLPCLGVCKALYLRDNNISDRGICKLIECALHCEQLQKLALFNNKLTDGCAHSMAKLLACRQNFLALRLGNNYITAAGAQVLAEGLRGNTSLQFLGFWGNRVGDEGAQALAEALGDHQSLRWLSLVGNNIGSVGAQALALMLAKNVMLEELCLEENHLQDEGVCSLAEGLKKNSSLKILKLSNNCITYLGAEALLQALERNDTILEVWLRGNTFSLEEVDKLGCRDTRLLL

[3] = molecular target: T2, Nucleotide-binding oligomerization domain-containing protein 2; assay: Antagonist activity at human NOD2 expressed in HEK-Blue cells assessed as inhibition of MDP-stimulated cell activation at 5 uM preincubated for 3 hrs followed by MDP addition measured after 20 hrs by SEAP reporter gene assay; type: cell-based
[4] = molecular target: Tumor necrosis factor (Homo sapiens) (UniProt P01375); assay: Inhibition of recombinant human TNFalpha expressed in HEK-Blue cells assessed as reduction in SEAP release preincubated for 3 hrs measured after 20 hrs by spectrophotometric analysis; type: cell-based
Sequence of Tumor necrosis factor (Homo sapiens) (P01375 whole entry, the tested form may be a part): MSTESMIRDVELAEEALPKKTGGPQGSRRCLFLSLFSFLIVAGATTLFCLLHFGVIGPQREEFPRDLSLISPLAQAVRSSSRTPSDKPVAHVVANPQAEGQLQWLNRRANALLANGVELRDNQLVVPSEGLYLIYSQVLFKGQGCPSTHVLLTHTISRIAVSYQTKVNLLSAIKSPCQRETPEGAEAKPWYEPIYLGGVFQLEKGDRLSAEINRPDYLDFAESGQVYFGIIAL

[5] = molecular target: Receptor-interacting serine/threonine-protein kinase 2 (Homo sapiens) (UniProt O43353); assay: Inhibition of recombinant human N-terminal GST tagged RIPK2 (1 to 299 residues) expressed in baculovirus infected Sf9 insect cells assessed as decrease in MBP phosphorylation at 10 uM preincubated with compound followed by ATP addition measured after 60 mins by ADP-Glo assay
Sequence of Receptor-interacting serine/threonine-protein kinase 2 (Homo sapiens) (O43353 whole entry, the tested form may be a part): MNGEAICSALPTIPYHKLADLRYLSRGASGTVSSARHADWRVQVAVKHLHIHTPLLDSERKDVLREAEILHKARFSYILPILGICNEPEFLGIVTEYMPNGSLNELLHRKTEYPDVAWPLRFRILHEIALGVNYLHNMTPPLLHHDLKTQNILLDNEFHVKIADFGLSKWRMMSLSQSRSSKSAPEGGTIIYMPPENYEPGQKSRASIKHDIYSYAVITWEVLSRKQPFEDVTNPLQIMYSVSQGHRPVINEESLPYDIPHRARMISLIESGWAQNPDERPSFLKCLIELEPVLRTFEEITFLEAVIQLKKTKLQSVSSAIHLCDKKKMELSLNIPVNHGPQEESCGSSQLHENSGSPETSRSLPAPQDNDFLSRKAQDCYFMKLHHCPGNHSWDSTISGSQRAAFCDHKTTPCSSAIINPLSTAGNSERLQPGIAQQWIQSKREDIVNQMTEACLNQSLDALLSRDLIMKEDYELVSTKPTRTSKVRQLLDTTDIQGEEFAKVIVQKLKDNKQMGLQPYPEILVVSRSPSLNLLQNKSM

[6] = molecular target: T1, Nucleotide-binding oligomerization domain-containing protein 1 (Homo sapiens); assay: Inhibition of NOD1 in human PBMC-derived macrophages assessed as reduction in C12-iE-DAP-stimulated TNFalpha mRNA expression at 10 uM preincubated for 1 hr followed by C12-iE-DAP stimulation for 90 mins by RT-qPCR analysis
Outline: (§2)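 Human CD14+ monocytes from donor PBMC, differentiated 7 days with M-CSF 20 ng/mL to macrophages; 1.0 × 10^6 cells pretreated 1 h with compound (final 0.1% DMSO), then C12-iE-DAP 500 ng/mL or MDP 5 μg/mL for 90 min. IL-6/TNF-α mRNA by qRT-PCR, normalized to GAPDH; stimulated response set to 100%.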

[7] = molecular target: T2, Nucleotide-binding oligomerization domain-containing protein 2; assay: Inhibition of NOD2 in human PBMC-derived macrophages assessed as reduction in MDP-stimulated IL6 mRNA expression preincubated for 1 hr followed by MDP stimulation for 90 mins by RT-qPCR analysis; outline: as §2
[8] = molecular target: T1, Nucleotide-binding oligomerization domain-containing protein 1 (Homo sapiens); assay: Inhibition of human NOD1 expressed in HEK293 cells assessed as reduction in C12-iE-DAP-stimulated IL8 secretion preincubated with compound followed by C12-iE-DAP stimulation measured after 24 hrs by ELISA; type: cell-based
[9] = molecular target: T2, Nucleotide-binding oligomerization domain-containing protein 2; assay: Inhibition of human NOD2 expressed in HEK293 cells assessed as reduction in MDP-stimulated IL8 secretion preincubated with compound followed by MDP stimulation measured after 24 hrs by ELISA; type: cell-based
[10] = molecular target: T1, Nucleotide-binding oligomerization domain-containing protein 1 (Homo sapiens); assay: Inhibition of NOD1 in human THP1 cells assessed as suppression of C12-iE-DAP-stimulated p38 phosphorylation at 1 to 10 uM preincubated for 1 hr followed by C12-iE-DAP stimulation after 45 mins by Western blot analysis; type: cell-based
Outline: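 PMA (20 ng/mL, 48 h)-differentiated THP1 macrophages rested 24 h in PMA-free medium, serum-starved (0.1% FBS) overnight, pretreated 1 h with compound, stimulated 45 min with C12-iE-DAP 50 ng/mL. Lysates run on 8% SDS-PAGE, immunoblotted for phospho and total RIP2, p38, JNK, ERK and IκBα.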

[11] = test system: Lewis lung carcinoma cell line; assay: Potentiation of paclitaxel-mediated antitumor activity against mouse LLC cells implanted in C57BL/6 mouse assessed as tumor weight inhibition at 20 mg/kg, iv administered daily measured 11 days after tumor implantation (reference value: 34.54 %); type: functional; conditions: 264 h, read-out: TGI
[12] = test system: Lewis lung carcinoma cell line; assay: Antitumor activity against mouse LLC cells implanted in C57BL/6 mouse assessed as tumor weight inhibition at 20 mg/kg, iv administered daily measured 11 days after tumor implantation; type: functional, organism-based
[13] = molecular target: T2, Nucleotide-binding oligomerization domain-containing protein 2; assay: Inhibition of human NOD2 expressed in HEK293 cells assessed as suppression of MDP-stimulated ERK phosphorylation preincubated for 1 hr followed by MDP stimulation measured after 1 hr by Western blot analysis
[14] = molecular target: T2, Nucleotide-binding oligomerization domain-containing protein 2; assay: Inhibition of human NOD2 expressed in HEK293 cells assessed as suppression of MDP-stimulated RIP2 phosphorylation preincubated for 1 hr followed by MDP stimulation measured after 1 hr by Western blot analysis

CCCNC(=O)CC[C@H]1NC(=O)c2cc(Oc3cccc(N(C)C)c3)c(NC(=O)COCc3ccccc3)cc2NC1=O
inhibition [1]: 86.2% | inhibition [2]: 80.4% | inhibition [3]: 60.9% | inhibition [4]: inactive | inhibition [5]: inactive | inhibition [6]: 35.2% | inhibition [7]: Dose-dependent effect | inhibition [8]: Dose-dependent effect | inhibition [9]: Dose-dependent effect | inhibition [10]: Active | inhibition in vivo at 20 mg/kg [11]: 67.3% | TGI [12]: inactive | inhibition [13]: Dose-dependent effect | inhibition [14]: Dose-dependent effect
